Common to all, as to type: functional
Experiment [1] deals with Rattus norvegicus. Kind of experiment: Antiinflammatory activity in Sprague-Dawley/Wistar rat assessed as decrease in carrageenan-induced paw edema at 10 mg/kg, po administered 3 hrs 30 mins after carrageenan-challenge measured after 60 mins (reference value: 2.48 +/- 0.06 mL). (In general: In the carrageenan paw model, swelling and tenderness develop within hours.)
Experiment [2] has as its system Rattus norvegicus. In words: Antiinflammatory activity in Sprague-Dawley/Wistar rat assessed as decrease in carrageenan-induced hyperalgesia at 3 mg/kg, po administered 4 hrs after carrageenan-challenge measured after 30 mins (reference value: 34.8 +/- 3.0 g).
The subject of experiment [3] is Rattus norvegicus. Kind of experiment: Antiinflammatory activity in Sprague-Dawley/Wistar rat assessed as decrease in carrageenan-induced hyperalgesia at 3 mg/kg, po administered 4 hrs after carrageenan-challenge measured after 60 mins (reference value: 33.9 +/- 3.7 g).
Experiment [4] deals with Rattus norvegicus. Kind of experiment: Antiinflammatory activity in Sprague-Dawley/Wistar rat assessed as decrease in carrageenan-induced hyperalgesia at 10 mg/kg, po administered 4 hrs after carrageenan-challenge measured after 30 mins (reference value: 34.8 +/- 3.0 g).
Experiment [5] concerns Rattus norvegicus. Kind of experiment: Antiinflammatory activity in Sprague-Dawley/Wistar rat assessed as decrease in carrageenan-induced hyperalgesia at 10 mg/kg, po administered 4 hrs after carrageenan-challenge measured after 60 mins (reference value: 33.9 +/- 3.7 g).
The subject of experiment [6] is Rattus norvegicus. In words: Antiinflammatory activity in Sprague-Dawley/Wistar rat assessed as decrease in carrageenan-induced hyperalgesia at 3 mg/kg, po administered 4 hrs after carrageenan-challenge measured after 120 mins (reference value: 31.4 +/- 3.7 g).
The subject of experiment [7] is Rattus norvegicus. Kind of experiment: Antiinflammatory activity in Sprague-Dawley/Wistar rat assessed as decrease in carrageenan-induced paw edema at 3 mg/kg, po administered 3 hrs 30 mins after carrageenan-challenge measured after 60 mins (reference value: 2.48 +/- 0.06 mL).
Experiment [8] concerns Rattus norvegicus. In words: Antiinflammatory activity in Sprague-Dawley/Wistar rat assessed as decrease in carrageenan-induced hyperalgesia at 10 mg/kg, po administered 4 hrs after carrageenan-challenge measured after 120 mins (reference value: 31.4 +/- 3.7 g).
Experiment [9] has as its system Mus musculus. Kind of experiment: Antinociceptive activity in po dosed Swiss albino mouse assessed as reduction in number of acetic acid-induced writhing counted 5 mins after acetic acid challenge counted for 10 mins. The note with it: read-out: MED. The procedure, abridged:
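Male Swiss albino mice (23-25 g) dosed orally, then given 0.6% acetic acid (10 mL/kg) ip. Stretching movements counted for 10 min, starting 5 min after the acetic acid. Control group received CMC. At least 7 mice/group; mean ± SEM, ANOVA with Fisher's PLSD.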
For orientation: An intraperitoneal irritant provokes the stretching counted in writhing tests.

Turning to `Cc1ccc(-c2cc(C(F)(F)F)nn2-c2ccc(S(N)(=O)=O)cc2)cc1` [CELECOXIB], the Activity in [1] was 1.45 mL; in [2], 44.3 g; in experiment [3], 41.6 g; in [4], 52.9 g; in experiment [5] it was 48.3 g; in experiment [6], 40.7 g. The Activity was found to be 2.35 mL in [7] and 39.8 g in experiment [8]. For the same molecule, the minimal effective dose in experiment [9] turned out to be 3 mg/kg.

The values are drawn from ChEMBL document CHEMBL2331234, “Novel analgesic/anti-inflammatory agents: 1,5-diarylpyrrole nitrooxyalkyl ethers and related compounds as cyclooxygenase-2 inhibiting nitric oxide donors” (J Med Chem, 2013).
